# Hits are enriched below; roughly 3.4% of the tested compounds scored in any of these assays.
# CHRM1 agonist – activates human CHRM1 receptor. P11229. CHO-K1 hM1, Fluo-8 calcium fluorescence, agonist mode; 0% DMSO, 100% acetylcholine EC100. activation, % at 3 µM. hit rate 0.33% among 360,000;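 active = activation above the run's mean compound activation plus 3 SD, cut at about 16% in these data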;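 also: peak over basal fluorescence ratio within a 140 s kinetic read after compound addition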
# Target sequence (P11229 whole entry, looked up): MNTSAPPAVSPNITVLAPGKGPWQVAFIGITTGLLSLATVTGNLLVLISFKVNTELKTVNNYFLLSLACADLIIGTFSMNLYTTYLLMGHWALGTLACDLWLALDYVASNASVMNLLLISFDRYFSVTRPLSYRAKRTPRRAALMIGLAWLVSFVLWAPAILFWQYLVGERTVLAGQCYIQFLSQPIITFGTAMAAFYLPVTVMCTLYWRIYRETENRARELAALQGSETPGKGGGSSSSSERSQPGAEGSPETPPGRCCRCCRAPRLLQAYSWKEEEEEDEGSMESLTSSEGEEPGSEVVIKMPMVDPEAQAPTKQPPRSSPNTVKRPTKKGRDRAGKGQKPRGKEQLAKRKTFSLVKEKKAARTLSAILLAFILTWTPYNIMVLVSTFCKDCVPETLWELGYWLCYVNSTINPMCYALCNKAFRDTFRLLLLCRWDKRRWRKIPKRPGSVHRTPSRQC
# CHRM1 PAM – potentiates human M1 receptor response to acetylcholine; CHO-K1 hM1, Fluo-8 calcium fluorescence, ACh EC20; 0% = ACh EC20, 100% = maximal ACh; activation, % at 3 µM; hit rate 0.088% among 360,000; AID 588819; in the data active = activation above about 19%, passing the limit was not always enough
# TAAR1 agonist – human TAAR1 agonism; Q96RJ0; CHO RD-HGA16 TAAR1, Fluo-8 calcium fluorescence; vehicle wells 0%, saturating PEA agonist 100%; activation, % at 3 µM; hit rate 0.99% among 360,000;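 active = activation above the mean activation of all test compounds in the run plus 3 SD, cut at about 38% in these data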
#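 System: CHO-derived RD-HGA16 cells with stable Gα16 and human TAAR1. Times: 17-24 h plating, Fluo-8 75 min 37 °C, 30 min RT. Measured by: calcium-sensitive Fluo-8 signal, excitation 470-495, emission 515-575 nm. Read-out basis: % activation relative to PEA EC100 response. Control set: DMSO and PEA EC100. Repeats: no replicates (n 1).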
# M1 antag – blocks human M1 muscarinic receptor | P11229 | inhibition, % at 3 µM | CHO-K1 hM1, Fluo-8 calcium fluorescence, ACh EC80 antagonist | AID 588852 | hit rate 1.3% among 360,000;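 active = percent inhibition above its own plate's cutoff, namely the mean of that plate's compound wells plus 3 SD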;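 also: peak over basal fluorescence ratio during 140 s after agonist addition; 0% = ACh EC80 plus DMSO and 100% = DMSO alone without agonist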
# TAAR1 antag – antagonists of human TAAR1. Q96RJ0. CHO RD-HGA16 TAAR1, Fluo-8 calcium fluorescence, antagonist. inhibition, % at 3 µM. hit rate 1.5% among 360,000. AID 624466;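 active = inhibition above a per-plate cutoff, the mean inhibition of test compounds on that plate plus 3 SD, cut at about 49% in these data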;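 also: 0% = DMSO plus EC80 beta-PEA response and 100% = DMSO alone without agonist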
#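 Test system – hTAAR1-expressing CHO RD-HGA16 cells, Gα16-coupled · Reagent – β-PEA at EC80 concentration, post-compound challenge · Compound dosing – 3 µM, single point · Timing – 140 s kinetic read after compound, 140 s after agonist · Detection – Fluo-8 intracellular calcium dye fluorescence, real-time kinetic reads · Control set – DMSO and EC80 PEA controls · Repeats – n of 1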
# An asterisk follows results filed as active; · = no result shown.
SMILES,CHRM1 agonist,CHRM1 PAM,TAAR1 agonist,M1 antag,TAAR1 antag
CCOC(=O)N1CCN(C(=O)C[C@H]2C[C@@]3(C(=O)OC)C(=C[C@H](C(C)(C)C)O[C@@H]3C)N(Cc3ccc4c(c3)OCO4)C2=O)CC1,·,·,-2,·,-11
Cc1ccc(OCCCCN2CCC(C)CC2)cc1,-10,-7,·,4,·
O=C(NCC(c1ccco1)N1CCCC1)c1ccccc1Sc1ccc(C(F)(F)F)cc1[N+](=O)[O-] (stereo unspecified),-8,-28,2,95*,-11
Cc1ccc2nc(C)c(CN3CCN(c4ccc([N+](=O)[O-])cc4Cl)CC3)n2c1,-6,-20,43*,37*,-12
O=C(CCC(=O)N1CCN(c2ccc(Cl)c(Cl)c2)CC1)c1ccccc1,0,-19,-1,44*,4
CC(=O)c1cccc(CN2CCN(Cc3ccc(F)cc3)C(CCO)C2)c1 (stereo unspecified),-12,-2,10,4,11
O=C(NCC1CC1)c1ccc2c(c1)S(=O)(=O)c1cc(Cl)ccc1C2=O,-2,-4,18,7,29
Cc1cccc(-n2c(C)cc(/C=N/n3cnnc3)c2C)c1,-3,-21,11,70*,-4
COc1ccc(/C=N/NC(=O)c2ccoc2C)cc1COc1c(C)cccc1C,-3,-11,6,22,68*
CC(C)CC1NC(=O)C(CC(C)C)N(CO)C1=O (stereo unspecified),-1,9,0,-15,0
CC(=O)N1c2ccc(S(=O)(=O)N3CCC(C(=O)N4CCN(c5cc(Cl)ccc5C)CC4)CC3)cc2CC1C (stereo unspecified),2,-16,6,48*,31
COc1ccc(CNS(=O)(=O)CCNCCc2ccccc2)cc1,-2,-9,16,14,-12
Cc1ccc(S(=O)(=O)N2CCN(c3ncnc4sccc34)CC2)cc1,1,-9,4,30*,28
CN1CCN(C(=O)CN(C2CCCCC2)S(=O)(=O)c2ccc(Br)cc2)CC1,18*,-2,7,2,2
O=c1ccc(-c2ccc(S(=O)(=O)NCC3CCN(Cc4ccccc4F)CC3)s2)n[nH]1,-4,-24,9,93*,-10
O=C(CSCc1ccc(Br)cc1)NCCc1ccccc1,-6,0,40*,-1,-5
CN1CCC2(CC1)N=C(c1ccc(F)cc1)C(=S)N2C(=O)c1ccccc1,-7,-26,2,45*,1
Cc1cc(SCC(=O)OC(C)C(=O)N(C)c2ccccc2)nc2ccccc12 (stereo unspecified),1,10,2,-1,10
O=C(CCc1c[nH]c2ccccc12)Nc1ccc(Nc2ccccc2)cc1,·,·,6,·,36
O=C(Nc1ccc(S(=O)(=O)N2CCCC2)cc1)c1ccc(OCC2CCCO2)cc1 (stereo unspecified),-7,-3,4,5,4
COc1ccccc1-c1cccc2c3c([nH]c12)[C@@H]1C[C@H]2[C@@H](C(=O)N1CC3)[C@H](C)ON2C,·,·,5,·,-2
Cc1ccc(C2C=CC(C#N)=CN2Cc2ccccc2)cc1 (stereo unspecified),-8,1,·,2,·
OC(c1ccccc1)(c1ccccc1)C1CCN(CCCOc2cccc(OC(F)(F)F)c2)CC1,·,·,20,·,37
COc1ccc2c(COC(=O)c3cccc(S(=O)(=O)NCC(C)C)c3)cc(=O)oc2c1,-2,-24,10,38*,65*
COc1ccc(N(C)S(=O)(=O)c2cccc(C(=O)OCC(=O)N3CC(C)CC(C)C3)c2)cc1 (stereo unspecified),0,-17,9,19,54*
SMILES,CHRM1 agonist,CHRM1 PAM,TAAR1 agonist,M1 antag,TAAR1 antag
CN1CCN(C(=O)c2ccccc2NC(=O)c2ccccc2Br)CC1,-1,8,0,-11,4
O=[N+]([O-])c1cc([N+](=O)[O-])c2cc(-c3cccnc3)[nH]c2c1,3,-2,19,-2,49*
Cc1cc(C)c(S(N)(=O)=O)c(C)c1N(C)S(=O)(=O)c1ccc(Cl)cc1,0,-13,4,40*,-25
COC(=O)[C@]12C[C@H](CC(=O)NCC34CC5CC(CC(C5)C3)C4)C(=O)N(Cc3ccc4c(c3)OCO4)C1=C[C@H](COCc1ccccc1)O[C@@H]2C,·,·,1,·,-33
CCOCCn1ccc2c(OCC(=O)Nc3ccc(OC)cc3OC)cccc2c1=O,-6,4,8,-13,25
Cc1ccccc1OCC(=O)Nc1nc2ccccc2[nH]1,-2,9,9,-6,-3
COC(=O)c1cc2c(c3c4ccccc4n(S(=O)(=O)c4ccc(OC)cc4)c13)C(=O)N(Cc1ccccc1OC)C2,·,·,-1,·,-12
CC(=O)C1CCC2C3CCC4=CC(=O)CCC4(C)C3C(O)CC12C (stereo unspecified),-6,4,1,-34,-15
COC(=O)Cn1c(=O)n(CCc2ccccc2)c(=O)c2c3c(sc21)CCCC3,-9,-22,-2,77*,14
O=C(Nc1ccc(Cl)c(S(=O)(=O)N2CCOCC2)c1)c1ccc(OCC2CCCO2)cc1 (stereo unspecified),0,-30,·,36*,·
N#Cc1c(-c2ccc(Br)cc2)cc(-c2cccnc2)nc1N,-4,1,-1,-7,1
COc1ccc(NC(=O)CC2(CC(=O)N3CCOCC3)CCCC2)cc1Cl,-8,-17,1,56*,-13
O=C(Nn1c(O)c(C=C2N=c3ccccc3=N2)sc1=S)c1cccc(Cl)c1,0,3,31,6,52*
CCN(CCO)C(=O)C(c1ccccc1)c1ccccc1,-3,10,4,-2,-3
COc1cccc(C(=O)NCC(c2ccc3c(c2)OCO3)N2CCN(c3ccc(F)cc3)CC2)c1 (stereo unspecified),-7,-26,4,28*,20
CCOc1ccc(N2C(=O)C3ON(c4ccccc4)C(c4cccs4)C3C2=O)cc1 (stereo unspecified),-11,-1,1,-6,2
Cc1nn(-c2ccccc2)c(Cl)c1/C=N/NC(=O)OC(C)(C)C,0,-15,13,34,54*
COc1ccccc1N1CCN(c2ccc3c(c2)S(=O)(=O)c2cccc(C(=O)NCc4cccc(F)c4)c2C3=O)CC1,-1,-11,11,19,53*
c1ccc(-c2ccccc2OCCCCN2CCCCC2)cc1,-11,-26,4,32*,-17
CSc1ncnc2c1ccn2CC(=O)Nc1ccc(C)c(C)c1,1,8,43*,0,14
CC1(c2ccccc2)NC(=O)N(CC(=O)Nc2ccccc2N2CCCC2)C1=O (stereo unspecified),16*,8,12,-2,17
Cc1ccc2nc(-c3ccc(C#N)cc3)c(Cc3ccccc3C(F)(F)F)n2c1,-5,-1,1,-19,-38
Cc1cc(/C=C2/SC(=S)N(c3cccc(C(F)(F)F)c3)C2=O)c(C)n1-c1cccnc1,6,-21,·,43*,·
O=C1/C(=C\c2ccccc2)CN(C(=O)CCN2CCCCC2)C/C1=C/c1ccccc1,-8,-11,23,9,6
O=S1(=O)CC(N2CCCC2)CN1Cc1cn(Cc2ccc(C(F)(F)F)cc2)nn1 (stereo unspecified),·,·,2,·,-13
